According to ChEMBL document CHEMBL1821676, “Click to a focused library of benzyl 6-triazolo(hydroxy)benzoic glucosides: novel construction of PTP1B inhibitors on a sugar scaffold” (Eur J Med Chem, 2011):

molecular target: T1, Tyrosine-protein phosphatase non-receptor type 1 (Homo sapiens, UniProt P18031); assay: Inhibition of human recombinant PTP1B expressed in CHO cells assessed as p-nitorphenol production after 2 mins by microplate reader; format: cell-based
T1 sequence (P18031 whole entry): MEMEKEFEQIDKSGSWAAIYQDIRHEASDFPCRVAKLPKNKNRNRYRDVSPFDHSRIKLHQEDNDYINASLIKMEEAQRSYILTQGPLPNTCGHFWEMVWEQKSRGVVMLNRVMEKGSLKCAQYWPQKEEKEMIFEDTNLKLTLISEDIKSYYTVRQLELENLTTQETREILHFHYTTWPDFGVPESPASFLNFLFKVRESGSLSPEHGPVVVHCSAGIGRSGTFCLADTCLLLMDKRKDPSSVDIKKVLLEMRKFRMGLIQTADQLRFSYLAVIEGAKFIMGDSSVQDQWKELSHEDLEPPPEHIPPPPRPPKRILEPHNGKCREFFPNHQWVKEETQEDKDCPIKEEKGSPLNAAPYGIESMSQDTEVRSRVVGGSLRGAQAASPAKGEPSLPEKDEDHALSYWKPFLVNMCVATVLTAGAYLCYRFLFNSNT
Summary of the method: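 Recombinant human PTP1B catalytic domain (30 nM) with 2 mM pNPP in 50 mM MOPS, pH 6.5, at 30 °C. pNP release was read continuously at 405 nm for 2 min, and the initial rate was taken from the early linear region. Inhibitors were diluted around the estimated IC50. IC50 came from a nonlinear fit of % inhibition vs [I] using a Hill-coefficient equation.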

IC50, > 100 µM:
O=C(O)c1cc(O)cc(O)c1 [3,5-DIHYDROXYBENZOIC ACID]
O=C(O)c1cccc(O)c1 [3-HYDROXYBENZOIC ACID]
O=C(O)c1cc(O)ccc1O [GENTISIC ACID]
